Test results reported in ChEMBL document CHEMBL1142136, “Contribution of target gene mutations and efflux to decreased susceptibility of Salmonella enterica serovar typhimurium to fluoroquinolones and other antimicrobials” (2007).

What was measured:
Type in all cases: functional, Salmonella enterica subsp. enterica serovar Typhimurium
Salmonella typhimurium [1] = experiment: Antimicrobial activity against Salmonella enterica serovar Typhimurium CHS38 acrAB::Kan with GyrA D87G mutation
Outline: (§1)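 MICs measured by broth microdilution on the Sensititre automated system and interpreted by CLSI broth microdilution standards. Ciprofloxacin was also tested by agar dilution, widening the range to 0.0075–128 μg/ml. Quality control strains were E. coli ATCC 25922 and 35218, E. faecalis ATCC 29212, S. aureus ATCC 29213 and P. aeruginosa ATCC 27853.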

Salmonella typhimurium [2] = experiment: Antimicrobial activity against Salmonella enterica serovar Typhimurium CHS14 gyrA+ with GyrA D87G mutation; outline: as §1
Salmonella typhimurium [3] = experiment: Antimicrobial activity against Salmonella enterica serovar Typhimurium S21-3 with GyrA S83F, ParC S80I mutation; outline: as §1
Salmonella typhimurium [4] = experiment: Antimicrobial activity against Salmonella enterica serovar Typhimurium CS3 gyrA+ with GyrA S83F, D87N, ParC S80I mutation; outline: as §1
Salmonella typhimurium [5] = experiment: Antimicrobial activity against Salmonella enterica serovar Typhimurium CHS18 gyrA+ with GyrA S38F mutation; outline: as §1
Salmonella typhimurium [6] = experiment: Antimicrobial activity against Salmonella enterica serovar Typhimurium CHS38 gyrA+ with GyrA D87G mutation; outline: as §1
Salmonella typhimurium [7] = experiment: Antimicrobial activity against Salmonella enterica serovar Typhimurium S21; outline: as §1
Salmonella typhimurium [8] = experiment: Antimicrobial activity against Salmonella enterica serovar Typhimurium CS9 gyrA+ with GyrA S83F, D87N, ParC S80I mutation; outline: as §1
Salmonella typhimurium [9] = experiment: Antimicrobial activity against Salmonella enterica serovar Typhimurium CS3 with GyrA S83F, D87N, ParC S80I mutation; outline: as §1
Salmonella typhimurium [10] = experiment: Antimicrobial activity against Salmonella enterica serovar Typhimurium S21-1 gyrA+; outline: as §1
Salmonella typhimurium [11] = experiment: Antimicrobial activity against Salmonella enterica serovar Typhimurium CS9 tolC::Kan with GyrA S83F, D87N, ParC S80I mutation; outline: as §1
Salmonella typhimurium [12] = experiment: Antimicrobial activity against Salmonella enterica serovar Typhimurium CHS38 with GyrA D87G mutation; outline: as §1
Salmonella typhimurium [13] = experiment: Antimicrobial activity against Salmonella enterica serovar Typhimurium S21 acrAB::Kan
Outline: (§2)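 MICs by automated broth microdilution panels, interpreted to CLSI broth microdilution standards. Ciprofloxacin additionally tested by agar dilution across 0.0075 to 128 μg/ml. Quality control strains: E. coli ATCC 25922 and 35218, Enterococcus faecalis ATCC 29212, S. aureus ATCC 29213, P. aeruginosa ATCC 27853. Test strains are kanamycin-marked deletion mutants of ground-beef isolate S21.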

Salmonella typhimurium [14] = experiment: Antimicrobial activity against Salmonella enterica serovar Typhimurium S21-3 gyrA+ with ParC S80I mutation; outline: as §1
Salmonella typhimurium [15] = experiment: Antimicrobial activity against Salmonella enterica serovar Typhimurium S21-2 tolC::Kan with GyrA S83F, ParC S80I mutation; outline: as §1
Salmonella typhimurium [16] = experiment: Antimicrobial activity against Salmonella enterica serovar Typhimurium S21-2 gyrA+ with ParC S80I mutation; outline: as §1
Salmonella typhimurium [17] = experiment: Antimicrobial activity against Salmonella enterica serovar Typhimurium CS1 gyrA+ with GyrA S83F, D87N, ParC S80I mutation; outline: as §1
Salmonella typhimurium [18] = experiment: Antimicrobial activity against Salmonella enterica serovar Typhimurium S21-3 acrAB::Kan with GyrA S83F, ParC S80I mutation; outline: as §1
Salmonella typhimurium [19] = experiment: Antimicrobial activity against Salmonella enterica serovar Typhimurium S21-2 with GyrA S83F, ParC S80I mutation; outline: as §1
Salmonella typhimurium [20] = experiment: Antimicrobial activity against Salmonella enterica serovar Typhimurium CS1 acrAB::Kan with GyrA S83F, D87N, ParC S80I mutation; outline: as §1
Salmonella typhimurium [21] = experiment: Antimicrobial activity against Salmonella enterica serovar Typhimurium CHS18 with GyrA S38F mutation; outline: as §1
Salmonella typhimurium [22] = experiment: Antimicrobial activity against Salmonella enterica serovar Typhimurium S21 tolC::Kan; outline: as §2
Salmonella typhimurium [23] = experiment: Antimicrobial activity against Salmonella enterica serovar Typhimurium S21-4 with GyrA S83F, ParC S80I mutation; outline: as §1
Salmonella typhimurium [24] = experiment: Antimicrobial activity against Salmonella enterica serovar Typhimurium CHS14 tolC::Kan with GyrA D87G mutant; outline: as §1
Salmonella typhimurium [25] = experiment: Antimicrobial activity against Salmonella enterica serovar Typhimurium CS3 tolC::Kan with GyrA S83F, D87N, parC S80I mutation; outline: as §1
Salmonella typhimurium [26] = experiment: Antimicrobial activity against Salmonella enterica serovar Typhimurium CS1 with GyrA S83F, D87N, ParC S80I mutation; outline: as §1
Salmonella typhimurium [27] = experiment: Antimicrobial activity against Salmonella enterica serovar Typhimurium CHS14 acrAB::Kan with GyrA D87G mutation; outline: as §1
Salmonella typhimurium [28] = experiment: Antimicrobial activity against Salmonella enterica serovar Typhimurium S21-4 gyrA+ with ParC S80I mutation; outline: as §1
Salmonella typhimurium [29] = experiment: Antimicrobial activity against Salmonella enterica serovar Typhimurium GyrA S21-1 acrAB::Kan with GyrA S83F mutation; outline: as §1
Salmonella typhimurium [30] = experiment: Antimicrobial activity against Salmonella enterica serovar Typhimurium CHS14 with GyrA D87G mutation; outline: as §1
Salmonella typhimurium [31] = experiment: Antimicrobial activity against Salmonella enterica serovar Typhimurium CS9 with GyrA S83F, D87N, ParC S80I mutation; outline: as §1
Salmonella typhimurium [32] = experiment: Antimicrobial activity against Salmonella enterica serovar Typhimurium CHS18 acrAB::Kan with GyrA S38F mutation; outline: as §1
Salmonella typhimurium [33] = experiment: Antimicrobial activity against Salmonella enterica serovar Typhimurium S21 gyrA+; outline: as §1
Salmonella typhimurium [34] = experiment: Antimicrobial activity against Salmonella enterica serovar Typhimurium S21-4 acrAB::Kan with GyrA S83F, ParC S80I mutation; outline: as §1
Salmonella typhimurium [35] = experiment: Antimicrobial activity against Salmonella enterica serovar Typhimurium CS1 tolC::Kan with GyrA S83F, D87N, ParC S80I mutation; outline: as §1
Salmonella typhimurium [36] = experiment: Antimicrobial activity against Salmonella enterica serovar Typhimurium CHS18 tolC::Kan with GyrA S38F mutation; outline: as §1
Salmonella typhimurium [37] = experiment: Antimicrobial activity against Salmonella enterica serovar Typhimurium S21-1 tolC::Kan with GyrA S83F mutation; outline: as §1
Salmonella typhimurium [38] = experiment: Antimicrobial activity against Salmonella enterica serovar Typhimurium S21-2 acrAB::Kan with GyrA S83F, ParC S80I mutation; outline: as §1
Salmonella typhimurium [39] = experiment: Antimicrobial activity against Salmonella enterica serovar Typhimurium CS9 acrAB::Kan with GyrA S83F, D87N, ParC S80I mutation; outline: as §1
Salmonella typhimurium [40] = experiment: Antimicrobial activity against Salmonella enterica serovar Typhimurium S21-1 GyrA S83F mutant; outline: as §1
Salmonella typhimurium [41] = experiment: Antimicrobial activity against Salmonella enterica serovar Typhimurium S21-4 tolC::Kan with GyrA S83F, ParC S80I mutation; outline: as §1
Salmonella typhimurium [42] = experiment: Antimicrobial activity against Salmonella enterica serovar Typhimurium CHS38 tolC::Kan with GyrA D87G mutation; outline: as §1
Salmonella typhimurium [43] = experiment: Antimicrobial activity against Salmonella enterica serovar Typhimurium S21-3 tolC::Kan with GyrA S83F, ParC S80I mutation; outline: as §1
Salmonella typhimurium [44] = experiment: Antimicrobial activity against Salmonella enterica serovar Typhimurium CS3 acrAB::Kan with GyrA S83F, D87N, ParC S80I mutation; outline: as §1

Measured: MIC

CN1C[C@@H]2C[C@H]1CN2c1cc2c(cc1F)c(=O)c(C(=O)O)cn2C1CC1 [DANOFLOXACIN]
2 µg/mL: Salmonella typhimurium [14]
0.06 µg/mL: Salmonella typhimurium [4] | Salmonella typhimurium [5] | Salmonella typhimurium [8] | Salmonella typhimurium [17] | Salmonella typhimurium [29] | Salmonella typhimurium [36] | Salmonella typhimurium [37]
< 0.015 µg/mL: Salmonella typhimurium [6] | Salmonella typhimurium [13] | Salmonella typhimurium [22] | Salmonella typhimurium [42]
0.25 µg/mL: Salmonella typhimurium [12] | Salmonella typhimurium [18] | Salmonella typhimurium [30] | Salmonella typhimurium [34] | Salmonella typhimurium [41] | Salmonella typhimurium [43]
4 µg/mL: Salmonella typhimurium [11] | Salmonella typhimurium [19] | Salmonella typhimurium [20] | Salmonella typhimurium [25] | Salmonella typhimurium [28] | Salmonella typhimurium [35] | Salmonella typhimurium [39] | Salmonella typhimurium [44]
0.03 µg/mL: Salmonella typhimurium [1] | Salmonella typhimurium [2] | Salmonella typhimurium [7] | Salmonella typhimurium [10] | Salmonella typhimurium [24] | Salmonella typhimurium [27] | Salmonella typhimurium [32] | Salmonella typhimurium [33]
1 µg/mL: Salmonella typhimurium [16]
0.5 µg/mL: Salmonella typhimurium [21] | Salmonella typhimurium [40]
0.12 µg/mL: Salmonella typhimurium [15] | Salmonella typhimurium [38]
> 16 µg/mL: Salmonella typhimurium [3] | Salmonella typhimurium [9] | Salmonella typhimurium [23] | Salmonella typhimurium [26] | Salmonella typhimurium [31]

CN1CCN(c2cc3c(cc2F)c(=O)c(C(=O)O)cn3-c2ccc(F)cc2)CC1 [DIFLOXACIN]
2 µg/mL: Salmonella typhimurium [16] | Salmonella typhimurium [21]
1 µg/mL: Salmonella typhimurium [12] | Salmonella typhimurium [30] | Salmonella typhimurium [32] | Salmonella typhimurium [34] | Salmonella typhimurium [41]
0.25 µg/mL: Salmonella typhimurium [5] | Salmonella typhimurium [7] | Salmonella typhimurium [10] | Salmonella typhimurium [15] | Salmonella typhimurium [29] | Salmonella typhimurium [33] | Salmonella typhimurium [37] | Salmonella typhimurium [38]
0.03 µg/mL: Salmonella typhimurium [24] | Salmonella typhimurium [27]
4 µg/mL: Salmonella typhimurium [11] | Salmonella typhimurium [14] | Salmonella typhimurium [25] | Salmonella typhimurium [28] | Salmonella typhimurium [35] | Salmonella typhimurium [40]
< 0.015 µg/mL: Salmonella typhimurium [6] | Salmonella typhimurium [13] | Salmonella typhimurium [22] | Salmonella typhimurium [42]
0.06 µg/mL: Salmonella typhimurium [1] | Salmonella typhimurium [36]
16 µg/mL: Salmonella typhimurium [20] | Salmonella typhimurium [39] | Salmonella typhimurium [44]
> 16 µg/mL: Salmonella typhimurium [3] | Salmonella typhimurium [9] | Salmonella typhimurium [19] | Salmonella typhimurium [23] | Salmonella typhimurium [26] | Salmonella typhimurium [31]
0.5 µg/mL: Salmonella typhimurium [2] | Salmonella typhimurium [4] | Salmonella typhimurium [8] | Salmonella typhimurium [17] | Salmonella typhimurium [18] | Salmonella typhimurium [43]
